Experimental data taken from ChEMBL document CHEMBL1125366, “Low molecular weight, non-peptide fibrinogen receptor antagonists” (J Med Chem, 1992).
Square brackets hold non-standard residues; d marks the D form. Peptide text beside a SMILES is read from it. * marks the point of attachment. 3Abz = Nc1cccc(C(=O)O)c1; Boc = CC(C)(C)OC(=O)*

What was measured:
[1] = Inhibition of platelet aggregation in human-platelet rich plasma(h-PRP) induced by collagen; format: functional
Procedure, shortened: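 Citrated human PRP with serial inhibitor dilutions; aggregation triggered by collagen at 2.5 μg/mL (final) and followed as rate of light transmission change in an aggregometer; plasma from at least four donors.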

[2] = molecular target: T1, Integrin alpha-IIb/beta-3 (Homo sapiens) (UniProt P05106+P08514); assay: (§1) Inhibition of fibrinogen binding to immobilized fibrinogen receptor; format: protein-complex assay; set-up: reference not given here
[3] = molecular target: Integrin alpha-V/beta-3 (Homo sapiens) (UniProt P05106+P06756); assay: Inhibition of fibrinogen binding to immobilized vitronectin receptor; format: protein-complex assay; set-up: reference not given here
[4] = Inhibition of platelet aggregation in human-platelet rich plasma(h-PRP) induced by adenosine 5'-diphosphate-(ADP); format: functional
Procedure, shortened: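 Citrated human PRP with serial inhibitor dilutions; aggregation triggered by 10 μM ADP (final) and followed as rate of light transmission change in an aggregometer; plasma from at least four donors.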

[5] = Inhibition of platelet aggregation in human-platelet rich plasma(h-PRP) induced by thrombin; format: functional
Procedure, shortened: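 Citrated human PRP with serial inhibitor dilutions; aggregation triggered by thrombin at 0.2 unit/mL (final) and followed as rate of light transmission change in an aggregometer; plasma from at least four donors.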

[6] = molecular target: T1, Integrin alpha-IIb/beta-3 (Homo sapiens); assay: as §1; format: protein-complex assay

Row | IC50 [1] [nM] | Ratio [2] | Ratio [3] | IC50 [4] [nM] | IC50 [5] [nM] | Ratio [6] | SMILES
1 | 2300 | – | – | – | – | – | CC(C)[C@H](NC(=O)[C@H](CC(=O)O)NC(=O)CNC(=O)CCc1ccc(C(=N)N)cc1)C(=O)O
2 | 300 | 0.028 | 1300 | 800 | 400 | – | N=C(N)c1ccc(C(=O)NCCc2ccc(OCC(=O)O)cc2)cc1
3 | 70 | 0.009 | > 30000 | 100 | 70 | – | N=C(N)c1ccc(C(=O)N[C@@H](CCCN)C(=O)N2CCC(OCC(=O)O)CC2)cc1
4 | 40 | 6e-05 | – | 50 | 20 | – | N=C(N)c1ccc(C(=O)NCCC(=O)N[C@@H](CC(=O)O)C(=O)N[C@@H](Cc2ccc(O)cc2)C(=O)O)cc1
5 | 900 | 0.007 | – | 1100 | 900 | – | N=C(N)c1ccc(C(=O)NCCC(=O)NCCC(=O)O)cc1
6 | 20 | 0.0002 | 17500 | 30 | 30 | – | N=C(N)c1ccc(C(=O)N[C@@H](Cc2ccc(O)cc2)C(=O)N2CCC(OCC(=O)O)CC2)cc1 [LAMIFIBAN]
7 | 38000 | 0.3 | 3.5 | 19000 | 21000 | – | N=C(N)NCCC[C@H](N)C(=O)NCC(=O)N[C@@H](CC(=O)O)C(=O)N[C@@H](Cc1ccccc1)C(=O)O (H-RGDF-OH)
8 | 15000 | 0.37 | 12000 | 13000 | 49000 | – | C[C@@]1(C(=O)N2CCC(OCC(=O)O)CC2)CCCN1C(=O)c1ccc(C(=N)N)cc1
9 | 600 | 0.02 | 700 | 700 | 500 | – | CC(C)[C@H](NC(=O)[C@H](CC(=O)O)NC(=O)CNC(=O)COc1ccc(C(=N)N)cc1)C(=O)O
10 | 70 | 0.0007 | > 27000 | 50 | 50 | – | C[C@H](NC(=O)c1ccc(C(=N)N)cc1)C(=O)N1CCC(OCC(=O)O)CC1 [RO-44-3888]
11 | 130 | 0.004 | 8400 | 90 | 90 | – | N=C(N)c1ccc(C(=O)NCC(=O)c2ccc(OCC(=O)O)cc2)cc1
12 | 400 | 0.004 | 280 | 200 | 100 | – | N=C(N)c1ccc(C(=O)NCCCCC(=O)N[C@@H](CC(=O)O)C(=O)N[C@@H](Cc2ccccc2)C(=O)O)cc1
13 | 100 | 0.002 | 8000 | 120 | 130 | – | COc1ccc(CCNC(=O)[C@H](CC(=O)O)NC(=O)CCNC(=O)c2ccc(C(=N)N)cc2)cc1
14 | 76000 | 1 | 570 | – | 78000 | – | N=C(N)c1ccc(C(=O)NCC(=O)N[C@@H](CC(=O)O)C(=O)N[C@@H](Cc2ccccc2)C(=O)O)cc1
15 | 110 | 0.002 | – | 60 | 50 | – | N=C(N)c1ccc(C(=O)N2CCC[C@H]2C(=O)N2CCC(OCC(=O)O)CC2)cc1
16 | 300 | 0.45 | 2300 | 900 | 500 | – | COC(=O)COc1ccc(CCNC(=O)c2ccc(C(=N)N)cc2)cc1
17 | 153000 | 10 | 2500 | 95000 | 95000 | – | N=C(N)c1ccc(CC(N)C(=O)Nc2cccc(C(=O)NCCC(=O)O)c2)cc1 (stereo unspecified)
18 | 50000 | 1.3 | 900 | 51000 | 68000 | – | NC(N)=NCCC[C@H](N)C(=O)Nc1cccc(C(=O)NCCC(=O)O)c1
19 | 102000 | 10.5 | > 30000 | 115000 | 103000 | – | C[C@H](Cc1ccc(OCC(=O)O)cc1)NS(=O)(=O)c1ccc(C(=N)N)cc1

Row | IC50 [1] [nM] | Ratio [2] | Ratio [3] | IC50 [4] [nM] | IC50 [5] [nM] | Ratio [6] | SMILES
20 | 7000 | 0.06 | 250 | 4900 | 4400 | – | CC(C)[C@H](NC(=O)[C@H](CC(=O)O)NC(=O)c1cccc(NC(=O)[C@H](CCCN=C(N)N)NC(=O)OC(C)(C)C)c1)C(=O)O (Boc-R[3Abz]DV-OH)
21 | 11000 | – | – | – | – | – | COC(=O)COc1ccc(C[C@H](C)NS(=O)(=O)c2ccc(C(=N)N)cc2)cc1
22 | 100 | 0.008 | > 8000 | 110 | 90 | – | N=C(N)c1ccc(C(=O)NCC(=O)N2CCC(OCC(=O)O)CC2)cc1
23 | 11000 | 0.34 | 1700 | 7400 | 9300 | – | C[C@@H](Cc1ccc(OCC(=O)O)cc1)NS(=O)(=O)c1ccc(C(=N)N)cc1
24 | 500 | 0.001 | 560 | 300 | 300 | – | CC(C)[C@H](NC(=O)[C@H](CC(=O)O)NC(=O)CNC(=O)Cc1ccc(C(=N)N)cc1)C(=O)O
25 | 9600 | – | – | – | – | – | NCc1ccc(C(=O)Nc2cccc(C(=O)NCCC(=O)O)c2)cc1
26 | 142000 | 1 | 1 | 88000 | 135000 | – | N=C(N)NCCC[C@H](N)C(=O)NCC(=O)N[C@@H](CC(=O)O)C(=O)N[C@@H](CO)C(=O)O
27 | 20 | 0.001 | > 20000 | 30 | 40 | – | N=C(N)c1ccc(C(=O)NCC(=O)c2ccc(OCC(=O)O)cc2)nc1
28 | 700 | 0.002 | 1700 | 700 | 700 | – | CC(C)[C@H](NC(=O)[C@H](CC(=O)O)NC(=O)CCCNC(=O)c1ccc(C(=N)N)cc1)C(=O)O
29 | 60 | 0.0003 | 4500 | 60 | 70 | – | N=C(N)c1ccc(C(=O)NCCC(=O)N[C@@H](CC(=O)O)C(=O)N[C@@H](Cc2ccccc2)C(=O)O)cc1
30 | 70 | 0.0001 | 37000 | 70 | 60 | – | CN(CC(=O)c1ccc(OCC(=O)O)c(OCC(=O)O)c1)C(=O)c1ccc(C(=N)N)cc1
31 | 340 | 0.02 | > 30000 | 350 | 380 | – | N=C(N)c1ccc(C(=O)N[C@@H](CC(=O)O)C(=O)N2CCC(OCC(=O)O)CC2)cc1
32 | 1100 | 0.007 | > 9000 | 900 | 1100 | – | C[C@@H](NC(=O)c1ccc(C(=N)N)cc1)C(=O)N1CCC(OCC(=O)O)CC1
33 | 30 | 0.0001 | > 30000 | 20 | 30 | – | C[C@H](NC(=O)c1ccc(C(=N)N)cn1)C(=O)N1CCC(OCC(=O)O)CC1
34 | 12000 | 0.2 | – | 15000 | 12000 | – | N=C(N)c1ccc(S(=O)(=O)NCCc2ccc(OCC(=O)O)cc2)cc1
35 | > 200000 | > 100 | – | > 200000 | > 200000 | – | CC(C)(Oc1ccc(CCNS(=O)(=O)c2ccc(C(=N)N)cc2)cc1)C(=O)O
36 | 151000 | 0.63 | 0.6 | 127000 | 98000 | – | CC(C)[C@H](NC(=O)[C@H](CC(=O)O)NC(=O)CNC(=O)[C@@H](N)CCCNC(=N)N)C(=O)O (H-RGDV-OH)
37 | > 200000 | – | – | > 200000 | > 200000 | 24 | N=C(N)c1cccc(S(=O)(=O)NCCc2ccc(OCC(=O)O)cc2)c1
38 | 400 | 0.0005 | 8000 | 200 | 500 | – | N=C(N)c1ccc(C(=O)Nc2cccc(C(=O)NCCC(=O)O)c2)cc1
